Experimental data published in ChEMBL document CHEMBL2424622, “Development of amino-pyrimidine inhibitors of c-Jun N-terminal kinase (JNK): kinase profiling guided optimization of a 1,2,3-benzotriazole lead” (Bioorg Med Chem Lett, 2013).

Legend:
[1] = target: T1, Dual specificity protein kinase TTK (Homo sapiens) (UniProt P33981); assay: Competitive binding affinity to TTK (unknown origin) at 10 uM in presence of ATP relative to control
T1 sequence (whole entry): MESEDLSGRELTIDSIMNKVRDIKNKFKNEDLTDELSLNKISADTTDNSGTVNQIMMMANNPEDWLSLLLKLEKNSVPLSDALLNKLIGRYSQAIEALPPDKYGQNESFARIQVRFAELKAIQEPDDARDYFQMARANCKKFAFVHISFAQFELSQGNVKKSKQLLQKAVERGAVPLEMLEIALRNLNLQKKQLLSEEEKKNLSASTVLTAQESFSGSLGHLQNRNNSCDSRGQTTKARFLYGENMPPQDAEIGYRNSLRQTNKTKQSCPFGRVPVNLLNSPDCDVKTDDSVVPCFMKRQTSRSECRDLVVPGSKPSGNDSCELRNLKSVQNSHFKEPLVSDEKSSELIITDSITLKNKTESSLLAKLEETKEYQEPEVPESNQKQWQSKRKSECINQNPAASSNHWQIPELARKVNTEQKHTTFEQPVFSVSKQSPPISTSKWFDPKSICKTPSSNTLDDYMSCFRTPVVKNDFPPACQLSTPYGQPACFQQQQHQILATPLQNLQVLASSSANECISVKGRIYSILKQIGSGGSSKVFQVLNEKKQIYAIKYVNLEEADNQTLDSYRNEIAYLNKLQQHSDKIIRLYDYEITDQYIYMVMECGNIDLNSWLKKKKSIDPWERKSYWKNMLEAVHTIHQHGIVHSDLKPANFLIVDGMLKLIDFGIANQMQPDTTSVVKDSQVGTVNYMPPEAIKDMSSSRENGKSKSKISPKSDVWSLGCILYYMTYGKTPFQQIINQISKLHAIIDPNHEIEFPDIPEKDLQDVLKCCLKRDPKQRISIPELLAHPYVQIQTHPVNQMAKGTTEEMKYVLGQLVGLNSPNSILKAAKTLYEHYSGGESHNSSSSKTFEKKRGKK
In short: (§1)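 In vitro ATP-site competition binding assay across a diverse panel of 128 kinases, with each compound tested at a single concentration. Kinase binding is expressed relative to control.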

[2] = target: T2, Myotonin-protein kinase (Homo sapiens) (UniProt Q09013); assay: Competitive binding affinity to DMPK (unknown origin) at 10 uM in presence of ATP relative to control
T2 sequence (whole entry): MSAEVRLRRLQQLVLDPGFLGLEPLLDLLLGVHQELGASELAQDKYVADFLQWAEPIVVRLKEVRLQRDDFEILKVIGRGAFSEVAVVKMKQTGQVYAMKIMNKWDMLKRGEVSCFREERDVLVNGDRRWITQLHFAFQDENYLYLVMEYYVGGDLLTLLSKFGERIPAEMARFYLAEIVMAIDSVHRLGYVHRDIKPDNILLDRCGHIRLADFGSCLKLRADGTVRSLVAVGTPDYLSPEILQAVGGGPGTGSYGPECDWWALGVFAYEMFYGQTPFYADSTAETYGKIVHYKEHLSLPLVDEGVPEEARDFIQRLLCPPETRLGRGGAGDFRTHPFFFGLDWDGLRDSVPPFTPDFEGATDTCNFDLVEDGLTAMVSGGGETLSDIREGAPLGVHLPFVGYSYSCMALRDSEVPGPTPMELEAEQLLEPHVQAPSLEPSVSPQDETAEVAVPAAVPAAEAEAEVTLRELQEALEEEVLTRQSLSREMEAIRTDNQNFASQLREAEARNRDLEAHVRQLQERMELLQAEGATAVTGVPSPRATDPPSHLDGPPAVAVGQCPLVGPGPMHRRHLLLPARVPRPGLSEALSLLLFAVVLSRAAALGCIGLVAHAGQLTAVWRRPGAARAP

[3] = target: AP2-associated protein kinase 1 (Homo sapiens) (UniProt Q2M2I8); assay: Competitive binding affinity to AAK1 (unknown origin) at 10 uM in presence of ATP relative to control; in short: as §1
Sequence of AP2-associated protein kinase 1 (Homo sapiens) (Q2M2I8 whole entry, looked up, the tested form may be a part): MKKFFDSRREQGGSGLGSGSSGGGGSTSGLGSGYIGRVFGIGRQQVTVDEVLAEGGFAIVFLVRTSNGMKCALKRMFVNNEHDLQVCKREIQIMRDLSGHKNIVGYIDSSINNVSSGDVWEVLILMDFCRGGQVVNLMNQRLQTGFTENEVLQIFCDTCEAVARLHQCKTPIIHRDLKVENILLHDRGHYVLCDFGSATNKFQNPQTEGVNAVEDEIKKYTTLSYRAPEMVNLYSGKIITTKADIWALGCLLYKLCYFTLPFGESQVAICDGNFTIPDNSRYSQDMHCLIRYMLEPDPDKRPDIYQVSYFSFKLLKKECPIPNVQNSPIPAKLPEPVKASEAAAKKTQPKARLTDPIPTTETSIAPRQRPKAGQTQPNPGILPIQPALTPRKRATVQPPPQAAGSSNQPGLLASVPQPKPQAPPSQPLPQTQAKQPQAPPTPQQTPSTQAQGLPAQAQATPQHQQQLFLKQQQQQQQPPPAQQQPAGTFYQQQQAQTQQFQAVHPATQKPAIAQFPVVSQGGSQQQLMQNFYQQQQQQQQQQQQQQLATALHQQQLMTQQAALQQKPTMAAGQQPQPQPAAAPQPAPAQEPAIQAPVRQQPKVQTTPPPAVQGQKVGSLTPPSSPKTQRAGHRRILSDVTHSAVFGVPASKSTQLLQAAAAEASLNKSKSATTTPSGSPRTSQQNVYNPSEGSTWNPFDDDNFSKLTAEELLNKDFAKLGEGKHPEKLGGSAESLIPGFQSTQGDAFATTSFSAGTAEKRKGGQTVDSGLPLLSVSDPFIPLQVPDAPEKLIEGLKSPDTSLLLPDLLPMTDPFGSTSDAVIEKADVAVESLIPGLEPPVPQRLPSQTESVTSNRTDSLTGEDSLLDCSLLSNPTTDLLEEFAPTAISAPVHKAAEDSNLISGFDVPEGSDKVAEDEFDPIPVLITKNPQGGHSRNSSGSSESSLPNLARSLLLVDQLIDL

[4] = target: Ribosomal protein S6 kinase alpha-3 (Homo sapiens) (UniProt P51812); assay: Competitive binding affinity to RPS6KA3 domain 1 (unknown origin) at 10 uM in presence of ATP relative to control
Sequence of Ribosomal protein S6 kinase alpha-3 (Homo sapiens) (P51812 whole entry, the tested form may be a part): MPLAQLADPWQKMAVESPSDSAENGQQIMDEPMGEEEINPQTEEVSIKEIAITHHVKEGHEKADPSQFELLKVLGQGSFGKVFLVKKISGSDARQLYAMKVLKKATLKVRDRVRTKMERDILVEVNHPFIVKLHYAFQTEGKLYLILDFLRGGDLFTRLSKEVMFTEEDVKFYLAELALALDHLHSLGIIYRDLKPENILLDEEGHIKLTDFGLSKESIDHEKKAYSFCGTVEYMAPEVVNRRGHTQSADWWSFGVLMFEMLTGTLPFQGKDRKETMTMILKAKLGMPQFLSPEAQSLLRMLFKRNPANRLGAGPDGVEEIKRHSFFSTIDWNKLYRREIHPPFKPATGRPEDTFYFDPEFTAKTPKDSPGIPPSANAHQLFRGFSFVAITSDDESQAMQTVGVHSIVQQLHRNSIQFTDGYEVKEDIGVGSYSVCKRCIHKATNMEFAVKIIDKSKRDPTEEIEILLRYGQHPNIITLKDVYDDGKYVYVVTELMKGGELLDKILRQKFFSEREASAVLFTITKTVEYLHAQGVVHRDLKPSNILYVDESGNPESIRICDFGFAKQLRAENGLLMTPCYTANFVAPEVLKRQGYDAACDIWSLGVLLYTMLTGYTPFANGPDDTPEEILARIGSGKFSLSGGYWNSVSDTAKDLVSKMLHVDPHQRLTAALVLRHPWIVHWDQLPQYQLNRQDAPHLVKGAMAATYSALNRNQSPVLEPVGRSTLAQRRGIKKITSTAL
In short: (§2)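 In vitro ATP-site competition binding assay across a diverse panel of 128 kinases, with compound tested at a single concentration. Kinase selectivity scores (S15) were calculated from the panel profiles.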

[5] = target: Serine/threonine-protein kinase PAK 6 (Homo sapiens) (UniProt Q9NQU5); assay: Competitive binding affinity to PAK6 (unknown origin) at 10 uM in presence of ATP relative to control; in short: as §2
Sequence of Serine/threonine-protein kinase PAK 6 (Homo sapiens) (Q9NQU5 whole entry, looked up): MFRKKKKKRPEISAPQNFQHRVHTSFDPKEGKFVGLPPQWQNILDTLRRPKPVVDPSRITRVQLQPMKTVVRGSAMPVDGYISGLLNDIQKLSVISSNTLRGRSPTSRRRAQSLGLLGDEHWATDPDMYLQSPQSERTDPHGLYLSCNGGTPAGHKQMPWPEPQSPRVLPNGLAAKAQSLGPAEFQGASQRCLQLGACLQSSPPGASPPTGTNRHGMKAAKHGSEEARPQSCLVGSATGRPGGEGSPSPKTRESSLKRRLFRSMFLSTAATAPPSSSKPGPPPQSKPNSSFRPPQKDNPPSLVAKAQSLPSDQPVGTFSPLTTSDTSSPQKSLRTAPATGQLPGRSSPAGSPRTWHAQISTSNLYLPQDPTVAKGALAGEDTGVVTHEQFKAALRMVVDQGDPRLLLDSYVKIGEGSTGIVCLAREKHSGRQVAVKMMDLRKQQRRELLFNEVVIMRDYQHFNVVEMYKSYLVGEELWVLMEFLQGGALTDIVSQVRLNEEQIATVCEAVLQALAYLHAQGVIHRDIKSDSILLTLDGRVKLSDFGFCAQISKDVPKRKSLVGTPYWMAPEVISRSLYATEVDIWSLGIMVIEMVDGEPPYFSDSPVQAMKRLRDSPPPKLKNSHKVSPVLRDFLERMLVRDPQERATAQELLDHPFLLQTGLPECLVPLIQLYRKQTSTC

[6] = target: T3, Serine/threonine-protein kinase Nek9 (Homo sapiens) (UniProt Q8TD19); assay: Competitive binding affinity to NEK9 (unknown origin) at 10 uM in presence of ATP relative to control; in short: as §2
T3 sequence (whole entry): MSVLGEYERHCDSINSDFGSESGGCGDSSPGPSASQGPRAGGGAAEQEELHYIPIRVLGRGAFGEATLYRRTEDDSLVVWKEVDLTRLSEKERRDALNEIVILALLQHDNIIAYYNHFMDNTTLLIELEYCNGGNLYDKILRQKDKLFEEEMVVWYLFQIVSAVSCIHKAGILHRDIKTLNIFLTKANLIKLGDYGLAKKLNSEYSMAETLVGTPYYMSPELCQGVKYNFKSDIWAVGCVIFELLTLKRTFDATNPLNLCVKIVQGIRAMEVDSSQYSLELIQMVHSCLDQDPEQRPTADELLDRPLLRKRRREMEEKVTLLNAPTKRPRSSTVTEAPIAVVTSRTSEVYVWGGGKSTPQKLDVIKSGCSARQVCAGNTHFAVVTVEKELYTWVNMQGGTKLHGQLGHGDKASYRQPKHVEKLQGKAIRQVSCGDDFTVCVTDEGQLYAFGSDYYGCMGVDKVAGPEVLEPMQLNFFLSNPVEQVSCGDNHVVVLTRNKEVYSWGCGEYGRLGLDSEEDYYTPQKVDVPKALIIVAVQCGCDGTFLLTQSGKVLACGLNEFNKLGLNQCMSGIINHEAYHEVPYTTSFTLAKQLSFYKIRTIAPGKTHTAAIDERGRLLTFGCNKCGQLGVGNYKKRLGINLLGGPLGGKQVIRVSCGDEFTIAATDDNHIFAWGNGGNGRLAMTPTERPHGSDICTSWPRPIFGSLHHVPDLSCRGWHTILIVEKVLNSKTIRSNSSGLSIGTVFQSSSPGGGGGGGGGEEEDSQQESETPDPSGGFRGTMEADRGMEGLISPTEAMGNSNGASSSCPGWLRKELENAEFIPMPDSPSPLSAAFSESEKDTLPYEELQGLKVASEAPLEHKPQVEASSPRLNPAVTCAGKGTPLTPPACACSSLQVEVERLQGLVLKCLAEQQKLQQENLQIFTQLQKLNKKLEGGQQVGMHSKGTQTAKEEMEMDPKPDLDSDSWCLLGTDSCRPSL

Row | Structure (SMILES) | inhibition [1] [%] | inhibition [2] [%] | inhibition [3] [%] | inhibition [4] [%] | inhibition [5] [%] | inhibition [6] [%]
1 | CS(=O)(=O)CCCOc1cccc2c1ccn2-c1ccnc(N[C@H]2CC[C@H](C(=O)N3CCC(O)CC3)CC2)n1 | > 85 | – | – | – | – | –
2 | O[C@H]1CC[C@H](Nc2nccc(-n3ccc4ccccc43)n2)CC1 | 84 | < 50 | 70 | < 50 | < 50 | < 50
3 | N[C@H]1CC[C@H](Nc2nccc(-n3nnc4ccccc43)n2)CC1 | 96 | < 50 | 99 | 84 | < 50 | < 50
4 | O[C@H]1CC[C@H](Nc2nccc(-n3nnc4ccccc43)n2)CC1 | 99 | < 50 | 98 | 77 | < 50 | 81
5 | O[C@H]1CC[C@H](Nc2nccc(-n3ncc4ccccc43)n2)CC1 | 100 | < 50 | 95 | < 50 | < 50 | < 50
6 | O=C([C@H]1CC[C@H](Nc2nccc(-n3nnc4ccccc43)n2)CC1)N1CCOCC1 | 98 | < 50 | 98 | 90 | < 50 | < 50
7 | O[C@H]1CC[C@H](Nc2nccc(-c3n[nH]c4ccccc34)n2)CC1 | 100 | 80 | 99 | 97 | 86 | < 50
